Source: PubChem BioAssay
Rows were chosen to be rich in hits. Some 0.51% of all compounds tested hit in one or more screens of this group.
T cell HTS: T cell immune modulation candidate. actives 0.068% (n = 330,000). response (vesicle binding), % at 7 µM. 2C CD8+ T cell-vesicle binding, flow cytometry; active compounds read low;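 active = response, share of CD8 T cells binding vesicles, and their 90th percentile fluorescence all below set limits, cut at about 80% in these data, passing the limit was not always enough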;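 also: values below 100% mean blocked vesicle binding to the CD8+ T cells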
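incubation = binding step 1.5 h, 37 °C, antibody labelling 20 min, ice | test system = 2C mouse CD8+ T cells | read-out basis = percent CD8+ FL2 mean versus row control | controls = Peptide-free naked vesicles (low) and QL9 vesicles with 0.7% DMSO vehicle (high) | detection = flow cytometry of vesicle-bound cells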
Rce1 inhib: yeast Ras-converting enzyme inhibition; Q03530; yeast membranes, quenched prenylated peptide cleavage fluorescence; calls only; actives 0.27% (n = 290,000); AID 2563;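 active = fall in fluorescence gain of 50% or more versus controls, with final raw signal at or below 3038400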;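 also: plate controls were neutral control wells for no effect and wells lacking membranes for full effect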
Target sequence (Q03530 whole entry, looked up): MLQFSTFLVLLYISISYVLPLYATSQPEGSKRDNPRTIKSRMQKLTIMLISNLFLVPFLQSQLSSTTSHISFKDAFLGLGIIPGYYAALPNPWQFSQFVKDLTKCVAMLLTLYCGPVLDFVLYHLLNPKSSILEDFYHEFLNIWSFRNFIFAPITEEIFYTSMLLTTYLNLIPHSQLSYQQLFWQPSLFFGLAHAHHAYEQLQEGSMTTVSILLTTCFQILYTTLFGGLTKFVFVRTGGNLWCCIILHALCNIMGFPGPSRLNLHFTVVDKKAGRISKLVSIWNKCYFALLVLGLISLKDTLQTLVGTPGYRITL
aDG glyco act: alpha-DG glycosylation activation | Pro5-aDG cells, alpha-DG glycosylation AlphaScreen (IIH6); 0% Pro5, 100% B10-LARGE cell signal | activation, % at 10 µM | actives 0.22% (n = 360,000);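 active = activation of at least 8% versus controls, or a plate z-score of at least 8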;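 also: Pro5 are CHO cells carrying HIG-tagged alpha-DG that lacks glycosylation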
PolyA inh: blocks polyadenylation in yeast reporter cells; S. cerevisiae SKY197-pL101 polyadenylation reporter, beta-gal luminescence; efflux-impaired pdr1/pdr3 knockout yeast; score 100 = 6 SD above DMSO; actives 0.02% (n = 300,000); activity score, % at 12 µM; AID 1875;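 active = lowest replicate activity score at least 50, where 100 means six control SD above control mean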;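 also: yeast exposed to compound for 9 h at 30 °C; higher score means more reporter readthrough which indicates perturbed polyadenylation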
* hit, by the source's call; i = inactive; . = no result shown; + = active, no number.

SMILES	T cell HTS	Rce1 inhib	aDG glyco act	PolyA inh
CCN(Cc1ccccc1)C(=O)c1[nH]c2ccc(OC)cc2c1C	.	i	0.0	-14.1
Nc1ncnc(N2CCOCC2)n1	.	.	-0.1	.
CCOc1ccccc1C(O)C1=CC(=O)c2ccccc2C1=O (centres undefined)	.	.	0.3	.
CC(C)(C)C(=O)Cn1c(=N)n(Cc2ccccc2)c2ccccc21	304.4	i	-0.1	1.8
Cc1ccc(NS(=O)(=O)c2cc(NC(=O)C(C)Oc3ccccc3)ccc2C)c(C)c1 (centres undefined)	170.4	i	0.6	21.9
CC(=O)N1Cc2cc(C(=O)NCC(F)(F)F)nc(-c3cccc(-c4cc5ccccc5o4)c3)c2[C@@H]1CCO	.	.	0.2	.
Cc1ccc(/C=C/C(=O)O)cc1S(=O)(=O)N(C)CCO	220.4	i	0.0	17.2
COC(=O)[C@]1(C)N[C@H](CN(C)S(=O)(=O)c2ccc(OC(F)(F)F)cc2)[C@@H]2C(=O)N(C)C(=O)[C@@H]21	0.0*	.	-0.1	.
O=C(NCCC1=CCCCC1)c1c(O)nc2ccccn2c1=O	i	i	-0.5	69.1*
CN(CCc1ccccn1)C(=O)CCC1CCCN(C(=O)c2ccc3c(c2)OCCO3)C1 (centres undefined)	365.1	i	0.1	3.7
Cc1cccc(-c2nc(C#N)c(N3CCC(C)CC3)o2)c1	167.2	i	0.0	-2.2
Cc1ccc(S(=O)(=O)N(C)CC(=O)N(C)CCOc2ccccc2)cc1	.	.	-0.3	.
COc1ccccc1-c1coc2c(CN3CCOCC3)c(O)ccc2c1=O	204.9	+	0.0	-9.8
CSCC[C@H](NC(=O)C1CCN(S(=O)(=O)c2ccc(C)cc2C)CC1)c1nc2ccccc2[nH]1	198.1	.	0.3	.
CN1CCN(Cc2c(C(=O)N/N=C/c3cccc(Br)c3)nnn2-c2nonc2N)CC1	166.6	+	-0.2	6.3
O=Nc1[nH]c(=O)c(/C=C(\O)c2ccccc2)nc1NO	225.3	i	-0.2	-6.9
Cc1ccc(OCC(=O)Nc2ccc(S(=O)(=O)N3CCOCC3)cc2)c(Br)c1	342.7	+	0.0	-12.2
CCC(CC)CN1CCC(CN2C(=O)C(=O)NC[C@@H]2CC(C)C)CC1	.	.	-0.1	.
Cc1nc(-c2ccccc2)sc1-c1n[nH]c(=S)n1C	342.0	i	0.1	4.8
Cc1cccc(NC(=O)C2(c3ccc([N+](=O)[O-])cc3)CCCC2)c1	289.9	+	0.0	-6.4
Cc1ccc(OCCn2c3ccccc3n3nc(C)c(=O)nc23)cc1	397.6	+	-0.1	-1.1
O=C(NCc1cc(Cl)cc(Cl)c1)c1ccc2nc(COCCO)[nH]c2c1	.	.	0.1	.
Cc1ccnc(NC(=O)c2ccc([N+](=O)[O-])s2)c1	139.5	i	8.4*	-5.2
COc1ccc(/C=C(\NC(=O)c2ccccc2)C(=O)N2CCCCC2)cc1OC	137.6	i	0.0	-1.8
CCCN=Cc1ccc(O)cc1	145.1	i	-0.4	1.2
SMILES	T cell HTS	Rce1 inhib	aDG glyco act	PolyA inh
Cc1c(N=C2N=C(NC(=O)NC(C)(C)C)c3ccccc32)c(=O)n(-c2ccccc2)n1C	31.6*	i	-0.1	6.2
COc1ccccc1CNC(=O)c1ccccc1N	362.8	+	-0.2	-0.9
CC(C#N)(NC(=O)CN1CCN(S(=O)(=O)c2ccc(Br)cc2Cl)CC1)C1CC1 (centres undefined)	386.7	.	0.1	.
Cc1ccc(C)c(S(=O)(=O)Nc2cc(SCC(=O)O)c(O)c3ccccc23)c1	799.3	.	8.5*	.
CSc1nnc(-c2sc(-c3ccccc3)nc2C)n1C	501.7	+	0.6	-5.3
CCOC(=O)C1=C(C)OC(N)=C(C#N)C1c1cc2c(cc1[N+](=O)[O-])OCO2 (centres undefined)	281.5	+	-0.3	-1.2
CSC(=NS(=O)(=O)c1ccccc1)NNC(=O)c1c(-c2c(Cl)cccc2Cl)noc1C	.	.	-0.1	.
Cc1ccccc1NS(=O)(=O)c1ccc(NC(=O)CSCc2ccc(Br)cc2)cc1	0.0*	i	0.0	0.5
O=C(COC(=O)/C=C/c1cn(-c2ccccc2)nc1-c1ccc2c(c1)OCCO2)NC1CCS(=O)(=O)C1 (centres undefined)	238.3	+	-0.2	-9.3
Cc1c(N=C2N=C(NC(=O)c3cccs3)c3ccccc32)c(=O)n(-c2ccccc2)n1C	215.0	.	-0.4	-11.8
COc1ccc(C2SCC(=O)N2c2c(C)n(C)n(-c3ccccc3)c2=O)cc1OC (centres undefined)	332.1	i	-0.2	66.7*
CCNC(=O)C1(C)CCN(Cc2ccccc2-c2ccccc2)C1 (centres undefined)	.	.	0.0	.
Cc1cc(C)c2c(c1)-c1cc(C)nn1C(c1ccc3c(c1)OCO3)N2 (centres undefined)	157.0	+	0.0	-8.6
Cc1ccc(S(=O)(=O)Nc2ccccc2C(=O)NCC2CCCO2)cc1 (centres undefined)	329.0	+	.	5.2
Cc1ccc(SCCC(=O)Nc2ccc(OCc3ccccc3)cc2)cc1	0.0	i	-0.2	10.1
O=C(NC1CCS(=O)(=O)C1)c1cccnc1 (centres undefined)	27.4*	.	.	-2.0
Nc1nonc1-n1nnc(C(=O)N/N=C/c2ccccc2)c1CSc1ccccc1	382.0	.	0.1	-18.8
CCOC(=O)c1ccc(NC(=O)N2CCN(Cc3ccccc3)CC2)cc1	167.2	+	0.7	9.7
CC(=O)N1CCN(c2ccc(S(=O)(=O)NCCN(C(C)C)C(C)C)cc2[N+](=O)[O-])CC1	454.3	i	-0.2	11.7
C=C1c2nc3ccccc3n2C=C(c2ccc(C)cc2)N1c1ccccc1	.	.	0.6	.
CCOCCCN1C(=O)C(=O)N(CC(=O)N2c3ccccc3NC(=O)CC2C)C1=O (centres undefined)	580.5	.	-0.2	.
CCCS(=O)(=O)NC(=O)C1(C)CCN(C(=O)CSc2ccccc2)C1 (centres undefined)	.	.	-0.1	.
CCOc1ccc(NC(=O)CCSc2ccc(C)cc2)cc1	249.6	+	-0.2	22.3
O=C(CC1C(=O)NCCN1CC(c1ccccc1)c1ccccc1)NC1CC1 (centres undefined)	698.9	i	0.3	-7.9
COc1ccc(OC)c(S(=O)(=O)Nc2cccc3c(O)cccc23)c1	112.6	i	0.0	16.0
SMILES	T cell HTS	Rce1 inhib	aDG glyco act	PolyA inh
Cc1ccnc(NC(=O)c2cc([N+](=O)[O-])cc([N+](=O)[O-])c2)c1	301.2	i	0.7	-18.6
CC(C)(C)OC(=O)NCCCCCc1cn([C@@H](CO)C(=O)NCCCCCCCCCCC(=O)N2CCN(C(=O)OC(C)(C)C)CC2)nn1	314.4	.	5.8*	.
CC(=O)c1ccccc1C(=O)N1CCCC(N2CCN(Cc3ccc4c(c3)OCO4)CC2)C1 (centres undefined)	300.7	i	-0.1	-10.0
CCOC(=O)C1CCN(C(=O)CN2C(=O)c3ccccc3S2(=O)=O)CC1	0.0*	i	-0.2	34.5
O=C(O)c1cccc(S(=O)(=O)Nc2ccc([N+](=O)[O-])cc2O)c1	338.7	i	-0.1	3.4
CC1CCN(c2oc(-c3ccc(F)cc3)nc2C#N)CC1	986.3	+	0.1	-13.2
CCc1[nH]nc(C(=O)N2CCCC(Nc3cccc(F)c3)C2)c1C (centres undefined)	194.4	i	0.1	-8.5
